Activity calls are given as the source filed them. The calls are words filed in the database; no cut-off is given here.
Legend:
[1] = target: T1, Histone-arginine methyltransferase CARM1 (Mus musculus, UniProt Q9WVG6); experiment: Inhibition of mouse recombinant his-tagged CARM1 expressed in Sf9 cells by histone methyltransferase assay
T1 sequence (Q9WVG6 whole entry): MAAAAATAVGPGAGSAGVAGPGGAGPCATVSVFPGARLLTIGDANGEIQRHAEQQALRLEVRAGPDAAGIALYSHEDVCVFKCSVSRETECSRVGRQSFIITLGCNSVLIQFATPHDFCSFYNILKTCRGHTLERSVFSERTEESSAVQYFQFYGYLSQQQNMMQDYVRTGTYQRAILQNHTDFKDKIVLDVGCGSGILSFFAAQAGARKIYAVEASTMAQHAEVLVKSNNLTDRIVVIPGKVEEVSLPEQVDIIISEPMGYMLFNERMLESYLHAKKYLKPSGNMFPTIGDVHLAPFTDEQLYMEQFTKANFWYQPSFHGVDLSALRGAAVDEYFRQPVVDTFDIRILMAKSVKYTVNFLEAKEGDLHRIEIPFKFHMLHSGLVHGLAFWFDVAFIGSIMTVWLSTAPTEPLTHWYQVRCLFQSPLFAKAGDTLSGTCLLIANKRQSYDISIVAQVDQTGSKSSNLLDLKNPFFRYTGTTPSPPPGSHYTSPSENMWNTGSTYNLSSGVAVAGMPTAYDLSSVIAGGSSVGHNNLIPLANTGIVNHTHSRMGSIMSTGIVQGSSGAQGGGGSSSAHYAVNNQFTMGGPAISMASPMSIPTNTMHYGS
Procedure, shortened: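 Recombinant CARM1 diluted in Tris–HCl pH 9 and pre-incubated with compound for 10 min at rt. Histone H3 substrate plus SAM containing 20% [3H]SAM then added and incubated 15 min at 30 °C. Reaction quenched with SAH, spotted onto P30 filtermat with wax scintillant, and incorporated radioactivity counted.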

Estrogen receptor = target: T2, Estrogen receptor (Homo sapiens, UniProt P03372); experiment: Antiestrogenic activity in human T47D cells expressing estrogen receptor assessed as estrogen-dependent transcription by luciferase reporter gene assay; type: cell-based
T2 sequence (P03372 whole entry): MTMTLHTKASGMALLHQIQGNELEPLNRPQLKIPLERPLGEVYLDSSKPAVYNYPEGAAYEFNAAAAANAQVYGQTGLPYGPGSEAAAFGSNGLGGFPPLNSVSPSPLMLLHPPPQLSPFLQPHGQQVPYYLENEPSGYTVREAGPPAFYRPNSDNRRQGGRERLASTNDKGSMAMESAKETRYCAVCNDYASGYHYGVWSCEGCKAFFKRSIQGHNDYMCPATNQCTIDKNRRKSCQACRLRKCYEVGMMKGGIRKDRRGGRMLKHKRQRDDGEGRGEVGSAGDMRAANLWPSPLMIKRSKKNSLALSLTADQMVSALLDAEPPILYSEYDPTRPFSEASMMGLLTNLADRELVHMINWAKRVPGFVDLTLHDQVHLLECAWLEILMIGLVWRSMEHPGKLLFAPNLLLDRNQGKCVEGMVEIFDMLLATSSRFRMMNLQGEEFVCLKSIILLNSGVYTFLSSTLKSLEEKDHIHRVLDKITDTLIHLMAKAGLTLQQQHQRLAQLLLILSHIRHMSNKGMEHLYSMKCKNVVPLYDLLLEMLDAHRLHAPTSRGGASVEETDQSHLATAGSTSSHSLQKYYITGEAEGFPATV

T47D = experiment: Growth inhibition of human estrogen-dependent T47D cells after 72 hrs; type: functional, cell-based
Procedure, shortened: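 T47D breast ductal carcinoma cells stimulated with estradiol and counted after 72 h; tamoxifen as positive control.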

Androgen receptor = target: T3, Androgen receptor (Homo sapiens, UniProt P10275); experiment: Antiandrogenic activity in human MDA-MB-453 cells expressing androgen receptor assessed as inhibition of DHT-induced androgen-dependent transcription by luciferase reporter gene assay; type: cell-based
T3 sequence (P10275 whole entry): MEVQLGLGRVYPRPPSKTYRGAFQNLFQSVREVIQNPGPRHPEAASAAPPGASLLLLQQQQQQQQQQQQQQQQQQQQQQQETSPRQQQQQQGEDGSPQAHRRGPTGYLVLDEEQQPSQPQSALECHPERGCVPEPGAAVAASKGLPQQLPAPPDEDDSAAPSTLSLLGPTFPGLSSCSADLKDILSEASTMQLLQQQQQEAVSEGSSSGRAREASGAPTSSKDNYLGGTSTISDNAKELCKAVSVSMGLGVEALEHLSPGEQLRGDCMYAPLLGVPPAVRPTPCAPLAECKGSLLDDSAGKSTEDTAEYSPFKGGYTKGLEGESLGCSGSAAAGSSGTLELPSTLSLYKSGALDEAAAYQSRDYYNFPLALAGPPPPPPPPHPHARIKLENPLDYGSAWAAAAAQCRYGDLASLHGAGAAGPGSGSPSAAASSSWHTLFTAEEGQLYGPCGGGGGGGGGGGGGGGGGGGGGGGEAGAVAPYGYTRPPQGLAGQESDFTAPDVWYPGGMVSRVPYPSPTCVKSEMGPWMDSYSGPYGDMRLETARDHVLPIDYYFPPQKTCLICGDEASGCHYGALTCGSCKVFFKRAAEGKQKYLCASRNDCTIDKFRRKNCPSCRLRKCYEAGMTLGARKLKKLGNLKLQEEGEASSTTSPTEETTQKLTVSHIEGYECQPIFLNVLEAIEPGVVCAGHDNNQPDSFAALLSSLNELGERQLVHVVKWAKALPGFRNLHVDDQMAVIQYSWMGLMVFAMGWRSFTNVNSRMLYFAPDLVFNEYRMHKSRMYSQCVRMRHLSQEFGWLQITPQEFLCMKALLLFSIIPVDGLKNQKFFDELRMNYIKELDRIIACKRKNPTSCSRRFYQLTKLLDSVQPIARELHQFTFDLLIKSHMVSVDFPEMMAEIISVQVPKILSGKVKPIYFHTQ

DU-145 = experiment: Cytotoxicity against human DU145 cells by MTT assay; type: functional, cell-based
Procedure, shortened: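 DU145 prostate carcinoma cell growth measured by MTT proliferation assay; HDAC inhibitor MS-275 as positive control.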

[2] = target: Protein arginine N-methyltransferase 1 (Homo sapiens, UniProt Q99873); experiment: Inhibition of PRMT1
Chain of Protein arginine N-methyltransferase 1 (Q99873 whole entry): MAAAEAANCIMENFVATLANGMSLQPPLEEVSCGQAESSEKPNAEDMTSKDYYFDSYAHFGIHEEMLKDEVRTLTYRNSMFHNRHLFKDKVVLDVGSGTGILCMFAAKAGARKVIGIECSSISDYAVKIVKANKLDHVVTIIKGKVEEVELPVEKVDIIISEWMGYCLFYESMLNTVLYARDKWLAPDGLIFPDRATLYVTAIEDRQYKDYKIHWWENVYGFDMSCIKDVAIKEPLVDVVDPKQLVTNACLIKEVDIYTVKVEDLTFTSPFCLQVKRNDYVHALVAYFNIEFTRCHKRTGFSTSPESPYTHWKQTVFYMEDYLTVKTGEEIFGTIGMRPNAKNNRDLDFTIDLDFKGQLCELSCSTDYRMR

[3] = target: T4, Histone-lysine N-methyltransferase SETD7 (Homo sapiens, UniProt Q8WTS6); experiment: Inhibition of Set7/9 lysine methyltransferase
T4 sequence (Q8WTS6 whole entry): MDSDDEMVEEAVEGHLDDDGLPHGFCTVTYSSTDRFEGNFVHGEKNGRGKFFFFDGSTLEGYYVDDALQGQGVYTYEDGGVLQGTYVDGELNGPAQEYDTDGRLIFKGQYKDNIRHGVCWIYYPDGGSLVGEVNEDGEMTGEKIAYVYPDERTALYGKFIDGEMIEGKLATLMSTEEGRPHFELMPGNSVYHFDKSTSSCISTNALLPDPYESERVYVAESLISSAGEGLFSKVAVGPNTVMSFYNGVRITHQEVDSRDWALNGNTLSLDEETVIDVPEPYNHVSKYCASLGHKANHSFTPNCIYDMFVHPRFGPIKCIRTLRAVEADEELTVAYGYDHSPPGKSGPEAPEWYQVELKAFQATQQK

[4] = target: T5, Histone-arginine methyltransferase CARM1 (Mus musculus) (UniProt Q9WVG6); experiment: Inhibition of mouse recombinant CARM1 assessed as inhibition of histone H3 methylation at 5 uM after 48 hrs by cell based assay
T5 sequence (whole entry): T1 sequence (Q9WVG6 whole entry)
Procedure, shortened: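 Cell-based readout of histone H3 arginine 26 methylation, a CARM1 target site, in two different cell lines treated with compound up to […] for 48 h.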

IC50 [1] [nM]	Structure (SMILES)	other results
60	COc1ccccc1CNC(=O)c1cc(C(F)(F)F)nn1-c1cccc(CNC(=O)[C@H](C)N)c1	IC50 (Estrogen receptor): > 10000 nM; IC50 (T47D): > 10000 nM; IC50 (Androgen receptor): > 10000 nM; IC50 (DU-145): 18000 nM
> 10000	COc1ccccc1CNC(=O)c1cc(C(F)(F)F)nn1-c1cccc2c1CN(CNC(=O)[C@H](C)N)C2	
300	COc1ccccc1CNC(=O)c1cc(C(F)(F)F)nn1-c1ccc(CNC(=O)[C@H](C)N)s1	
790	C[C@H](N)C(=O)NCc1cc(-n2nc(C(F)(F)F)cc2C(=O)NCc2ccccc2F)cs1	
60	COc1ccccc1CNC(=O)c1cc(C(F)(F)F)nn1-c1csc(CNC(=O)[C@H](C)N)c1	IC50 [2]: > 100000 nM; IC50 [3]: > 100000 nM; Activity [4]: inactive; IC50 (Estrogen receptor): > 10000 nM; IC50 (T47D): > 10000 nM; IC50 (Androgen receptor): > 10000 nM; IC50 (DU-145): 18000 nM
> 10000	COc1ccccc1CNC(=O)c1cc(C(F)(F)F)nn1-c1cccc2cc(CNC(=O)[C@H](C)N)oc12	
4200	COc1ccccc1CNC(=O)c1cc(C(F)(F)F)nn1-c1cc(CNC(=O)[C@H](C)N)ccn1	
4480	C[C@H](N)C(=O)NCc1ccc(-n2nc(C(F)(F)F)cc2C(=O)NCc2ccccc2C(F)(F)F)s1	
	Nc1ccccc1NC(=O)c1ccc(CNC(=O)OCc2cccnc2)cc1 [ENTINOSTAT]	IC50 (DU-145): 2000 nM
2920	CC(C)Oc1ccccc1CNC(=O)c1cc(C(F)(F)F)nn1-c1ccc(CNC(=O)[C@H](C)N)s1	
370	COc1cccc(CNC(=O)c2cc(C(F)(F)F)nn2-c2csc(CNC(=O)[C@H](C)N)c2)c1	
3350	C[C@H](N)C(=O)NCc1ccc(-n2nc(C(F)(F)F)cc2C(=O)NCc2ccccn2)s1	
230	C[C@H](N)C(=O)NCc1ccc(-n2nc(C(F)(F)F)cc2C(=O)NCc2ccccc2)s1	
770	COC(=O)c1ccccc1CNC(=O)c1cc(C(F)(F)F)nn1-c1csc(CNC(=O)[C@H](C)N)c1	
220	C[C@H](N)C(=O)NCc1cc(-n2nc(C(F)(F)F)cc2C(=O)NCc2ccccc2)cs1	
3050	COc1ccccc1CNC(=O)c1cc(C(F)(F)F)nn1-c1cccc(CNC(=O)[C@H](C)N)n1	
260	Cc1ccccc1CNC(=O)c1cc(C(F)(F)F)nn1-c1csc(CNC(=O)[C@H](C)N)c1	
2200	COc1ccccc1CNC(=O)c1cc(C(F)(F)F)nn1-c1nc(CNC(=O)[C@H](C)N)cs1	
	CC/C(=C(\c1ccccc1)c1ccc(OCCN(C)C)cc1)c1ccccc1 [TAMOXIFEN]	IC50 (T47D): 1000 nM
2310	C[C@H](N)C(=O)NCc1ccc(-n2nc(C(F)(F)F)cc2C(=O)NCc2ccccc2F)s1	
